The text below walks through data of PubChem BioAssay.

Each structure is given as a SMILES string. The source made the active and inactive calls.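 Rule for the calls, unless noted: active = Her2 level under about 52% in both replicate screens, with viability over 70% of control (limit read from the data); inconclusive = Her2 under the limit in one screen only, or viability under 70%; inactive = Her2 level above the set limit.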

Test [1] in a line: reducers of endogenous Her2 protein level, primary screen, SKBR3 breast tumor cells, AlphaScreen, ATP viability (AID 461).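 For Her2 level: lower value means less Her2 protein in the cells.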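 For viability: percent of carrier control wells set as 100% viability.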 The conditions noted are these: 18-24 h, measured here: SKBR3 viability, ATP luminescence, at 10 µM. In general terms: In Alpha technology, singlet oxygen from a donor bead excites a nearby acceptor bead.
For test [2], the target named is Receptor tyrosine-protein kinase erbB-2 (Homo sapiens) (UniProt P04626). The test is described as above. The conditions noted are these: 18-24 h, at 10 µM, stronger effect = lower value.
Receptor tyrosine-protein kinase erbB-2 (Homo sapiens), sequence (P04626 whole entry, looked up): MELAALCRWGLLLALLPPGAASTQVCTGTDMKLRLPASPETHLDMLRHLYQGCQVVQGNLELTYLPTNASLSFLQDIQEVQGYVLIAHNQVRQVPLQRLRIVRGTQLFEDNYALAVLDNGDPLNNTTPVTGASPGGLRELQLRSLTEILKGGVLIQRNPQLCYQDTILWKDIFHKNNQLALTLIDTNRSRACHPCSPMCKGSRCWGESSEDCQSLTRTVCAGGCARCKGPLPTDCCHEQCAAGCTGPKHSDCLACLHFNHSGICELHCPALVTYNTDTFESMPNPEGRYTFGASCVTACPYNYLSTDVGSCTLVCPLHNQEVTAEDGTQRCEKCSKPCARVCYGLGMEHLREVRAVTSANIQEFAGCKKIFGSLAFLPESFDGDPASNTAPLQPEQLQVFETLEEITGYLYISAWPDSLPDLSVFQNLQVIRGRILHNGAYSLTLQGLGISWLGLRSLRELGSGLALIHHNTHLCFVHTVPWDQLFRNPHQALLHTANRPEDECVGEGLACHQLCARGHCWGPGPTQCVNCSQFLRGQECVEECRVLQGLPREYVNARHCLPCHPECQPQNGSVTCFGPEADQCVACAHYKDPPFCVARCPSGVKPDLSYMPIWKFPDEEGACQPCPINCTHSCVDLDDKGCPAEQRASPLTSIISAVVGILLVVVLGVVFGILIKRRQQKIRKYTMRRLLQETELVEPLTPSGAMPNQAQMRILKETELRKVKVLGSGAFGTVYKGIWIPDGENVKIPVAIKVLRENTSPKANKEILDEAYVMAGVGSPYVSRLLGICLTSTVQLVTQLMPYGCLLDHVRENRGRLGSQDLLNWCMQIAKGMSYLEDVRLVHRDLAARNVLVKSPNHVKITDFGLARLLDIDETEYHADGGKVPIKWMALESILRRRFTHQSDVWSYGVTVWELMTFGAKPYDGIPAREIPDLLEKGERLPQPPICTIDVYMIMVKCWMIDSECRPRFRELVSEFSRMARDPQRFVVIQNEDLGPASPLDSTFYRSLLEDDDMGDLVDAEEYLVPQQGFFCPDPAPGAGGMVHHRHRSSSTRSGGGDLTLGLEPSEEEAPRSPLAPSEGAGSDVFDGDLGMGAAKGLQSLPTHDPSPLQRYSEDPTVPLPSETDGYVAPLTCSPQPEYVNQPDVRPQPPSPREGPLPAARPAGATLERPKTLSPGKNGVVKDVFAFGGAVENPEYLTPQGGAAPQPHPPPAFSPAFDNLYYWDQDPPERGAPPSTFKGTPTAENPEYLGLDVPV
Test [3] can be described thus: SK-BR-3 cell growth inhibitors, pilot screen, 24 h, human (AID 572;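 active = viability at or below 10% of carrier control in both of two separate runs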;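 note: compound exposure lasted between 18 and 24 h rather than exactly 24 h; 100% = carrier-treated control wells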). The note with it: SK-BR-3 viability, CellTiter-Glo luminescence, at 10 µM, stronger effect = lower value. A general note: ATP-based viability assays read luminescence as a measure of living cells.
The nature of test [4]: HUVEC growth inhibition – cell-based, human, primary screen (AID 575;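 active = viability at or below 30% in both replicate assays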;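 note: 100% = median of untreated cell wells with 0.1% DMSO on each plate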). The note with it: HUVEC proliferation, CellTiter-Glo luminescence, 72 h; at 10 µM; stronger effect = lower value. A digest of the protocol:
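Material: primary human umbilical vein endothelial cells / Schedule: 72 h exposure, 37 °C, 5% CO2, 30 min RT equilibration / Signal: ATP-based CellTiter-Glo luminescent read / Read-out basis: percent of median DMSO-control luminescence / Control set: 32 DMSO-only cell-control wells (high), 32 MePR drug-control wells (low) per plate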

Test [5] in a line: growth inhibitors of H69AR lung tumor, primary screen, human, duplicate replicates (AID 580;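 active = viability at or under a set limit in both replicates, limit being median viability minus 3 SD, cut at about 48% in these data, passing the limit was not always enough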;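 note: 100% = mean luminescence of untreated wells and 0% = no signal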). The note with it: H69AR lung tumor cells viability, ATP luminescence, 72 h; at 10 µM; stronger effect = lower value.
A short description of test [6]: reversal of MRP1-mediated doxorubicin resistance, pilot screen, H69AR cells, doxorubicin co-treatment (AID 601;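 active = viability loss from added drug above about 55%, and viability with drug at most 40%, in both replicates, limit read from the data, passing the limit was not always enough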). The note with it: CellTiter-Glo, 72 h, at 10 µM; for differential viability (reversal): stronger effect = higher value.
The nature of test [7]: 384-well plate pilot, post-Golgi transport modulator project, inhibition of yeast transport mutant growth (AID 636; in the data active = inhibition above about 31%). The note with it: absorbance 615 nm, about 18 h, stronger effect = higher value.
Test [8] in a line: growth suppression of yeast trafficking mutant, preliminary HTS, modulators of trafficking downstream of Golgi apparatus project, 1536-format plate, OD 615 nm (AID 637; in the data active = inhibition above about 30%). The note with it: yeast transport mutant growth, absorbance 615 nm, 18 h; stronger effect = higher value.
Where [9] appears, read: H69AR cells + 2 uM doxorubicin, measured here: viability with 2 uM doxorubicin, stronger effect = lower value.
Where [10] appears, read: H69AR cells, compound alone cytotoxicity.

For `CCCNc1nc2c(c(=O)n(C)c(=O)n2C)n1Cc1cccc(C)c1`, the viability in test [1] was 87.5%; in test [3] it was 87.5% (inactive); in test [4] it was 83.7% (inactive); in test [5] it was 95.6% (inactive); in test [6] (setting [9]) it was 101%; in test [6] (setting [10]), 95.6%. Besides, the Her2 level in test [2] was 85% (inactive). Further, in test [6] (H69AR cells + 2 uM doxorubicin), the differential viability (reversal) is -5.19% (inactive). The inhibition in test [7] is -4.25% (inactive); in test [8] it was -3.97% (inactive).
In the case of `c1ccc2c(c1)CNc1ccccc1C2`, the viability in test [1] was 97.5%; in test [3] it was 97.5% (inactive); in test [4], 73.5% (inactive); in test [5], 93.1% (inactive); in test [6] (setting [9]), 98%; in test [6] (setting [10]), 93.1%. For the same molecule, the Her2 level in test [2] is 90.5% (inactive). Besides, in test [6] (H69AR cells + 2 uM doxorubicin), the differential viability (reversal) was -4.85% (inactive). The inhibition in test [7] is -3.87% (inactive); in test [8], -3.71% (inactive).
`COc1cc(Cn2c(C(=O)O)cc3sccc32)cc(OC)c1OC`: the viability in test [1] is 107%; in test [3], 107% (inactive); in test [4] it was 98.4% (inactive); in test [5], 94.1% (inactive); in test [6] (setting [9]), 91.7%; in test [6] (setting [10]), 94.1%. For the same molecule, in test [2], the Her2 level is 102% (inactive). Besides, in test [6] (H69AR cells + 2 uM doxorubicin), the differential viability (reversal) is 2.41% (inactive). Moreover, the inhibition is -1.97% (inactive) in test [7] and 6.56% (inactive) in test [8].
As to `CCCC(C)c1nnc(NC(=O)C2CCCO2)s1` (stereo not given), the viability in test [1] is 126%; in test [3], 126% (inactive); in test [4] it was 95.8% (inactive); in test [5] it was 93.9% (inactive); in test [6] (setting [9]) it was 93%; in test [6] (setting [10]), 93.9%. In addition, the Her2 level in test [2] is 91% (inactive). For the same molecule, the differential viability (reversal) in test [6] (H69AR cells + 2 uM doxorubicin) was 0.895% (inactive). Besides, the figures for the inhibition in test [7] and in test [8] were -7.33% (inactive) and -3.06% (inactive), respectively.
As for `CCOC(=O)CC(=O)CSc1[nH]c(=O)cc(C)c1C#N`, the viability is 87.5% in test [1]; 87.5% (inactive) in test [3]; 99.3% (inactive) in test [4]; 108% (inactive) in test [5]; 104% in test [6] (setting [9]); 108% in test [6] (setting [10]). For the same molecule, in test [2], the Her2 level is 106% (inactive). The differential viability (reversal) in test [6] (H69AR cells + 2 uM doxorubicin) was 4.69% (inactive). In addition, the inhibition in test [7] was -4.8% (inactive); in test [8], -0.16% (inactive).
Take `COc1ccc(C2/C(=C(/O)c3cnn(-c4ccccc4)c3C)C(=O)C(=O)N2CCN(C)C)cc1OC` (stereo not given): the viability was 109% in test [1]; 109% (inactive) in test [3]; 102% (inactive) in test [4]; 101% (inactive) in test [5]; 98.7% in test [6] (setting [9]); 101% in test [6] (setting [10]). For the same molecule, the Her2 level in test [2] was 86% (inactive). The differential viability (reversal) in test [6] (H69AR cells + 2 uM doxorubicin) is 1.86% (inactive). Also, the inhibition in test [7] was -1.62% (inactive); in test [8], -2.54% (inactive).
For the molecule `COc1ccc(CCNC(=O)CC2COc3ccccc3O2)cc1OC` (stereo not given), the viability in test [1] was 102%; in test [3], 102% (inactive); in test [4], 100% (inactive); in test [5] it was 85.4% (inactive); in test [6] (setting [9]) it was 80.8%; in test [6] (setting [10]), 85.4%. In addition, in test [2], the Her2 level is 93% (inactive). Further, in test [6] (H69AR cells + 2 uM doxorubicin), the differential viability (reversal) was 4.62% (inactive). Also, the inhibition in test [7] is -4.67% (inactive); in test [8], 8.36% (inactive).
On to `CCOC(=O)C1CCCN(CCC(C)c2ccccc2)C1` (stereo not given), for which the viability is 94% in test [1]; 94% (inactive) in test [3]; 106% (inactive) in test [4]; 95.7% (inactive) in test [5]; 84.3% in test [6] (setting [9]); 95.7% in test [6] (setting [10]). Moreover, the Her2 level in test [2] is 84.5% (inactive). In addition, the differential viability (reversal) in test [6] (H69AR cells + 2 uM doxorubicin) was 11.3% (inactive). In addition, the inhibition in test [7] is -6.8% (inactive); in test [8] it was 4.1% (inactive).
For `N#CC1=C(N)N(c2ccccc2)C2=C(C(=O)CCC2)C1c1cccs1` (stereo not given), the viability in test [1] is 96.5%; in test [3] it was 96.5% (inactive); in test [4], 80.8% (inactive); in test [5], 70.3% (inactive); in test [6] (setting [9]), 23.5%; in test [6] (setting [10]), 70.3%. For the same molecule, in test [2], the Her2 level was 97.5% (inactive). The differential viability (reversal) in test [6] (H69AR cells + 2 uM doxorubicin) was 46.8% (inactive). Moreover, the inhibition is -5.95% (inactive) in test [7] and 0.83% (inactive) in test [8].
Turning to `CCn1c(C)nc2cc(C(=O)OCCC(F)(F)F)ccc21`, the viability in test [1] is 100%; in test [3], 100% (inactive); in test [4], 108% (inactive); in test [5] it was 89.8% (inactive); in test [6] (setting [9]), 93.7%; in test [6] (setting [10]) it was 89.8%. The Her2 level in test [2] is 112% (inactive). For the same molecule, in test [6] (H69AR cells + 2 uM doxorubicin), the differential viability (reversal) is -3.94% (inactive). Moreover, the inhibition in test [7] was -2.44% (inactive); in test [8], 7.67% (inactive).
In the case of `COc1cccc(OC)c1C(=O)Nc1cccc(C(C)=O)c1`, the viability in test [1] was 103%; in test [3], 103% (inactive); in test [4], 98.8% (inactive); in test [5], 98.7% (inactive); in test [6] (setting [9]), 92.2%; in test [6] (setting [10]) it was 98.7%. The Her2 level in test [2] is 99% (inactive). Also, the differential viability (reversal) in test [6] (H69AR cells + 2 uM doxorubicin) is 6.47% (inactive). In addition, the inhibition is -6.27% (inactive) in test [7] and 0.48% (inactive) in test [8].
In the case of `CC(=O)Nc1ccc(S(=O)(=O)Nc2nc3n(n2)C(c2ccccc2)CC(=O)N3)cc1` (stereo not given), the viability is 99.5% in test [1]; 99.5% (inactive) in test [3]; 102% (inactive) in test [4]; 107% (inactive) in test [5]; 99.9% in test [6] (setting [9]); 107% in test [6] (setting [10]). The Her2 level in test [2] was 83.5% (inactive). Besides, the differential viability (reversal) in test [6] (H69AR cells + 2 uM doxorubicin) was 6.67% (inactive). Further, the inhibition was -7.7% (inactive) in test [7] and -0.32% (inactive) in test [8].
Consider `Cc1ccc(Cn2ncc3c(NCCCN4CCOCC4)ncnc32)cc1`, for which the viability in test [1] is 92.5%; in test [3] it was 92.5% (inactive); in test [4], 96.8% (inactive); in test [5], 102% (inactive); in test [6] (setting [9]), 83.6%; in test [6] (setting [10]), 102%. For the same molecule, the Her2 level in test [2] was 92.5% (inactive). Also, the differential viability (reversal) in test [6] (H69AR cells + 2 uM doxorubicin) is 18.2% (inactive). In addition, the inhibition is -2.63% (inactive) in test [7] and 0.32% (inactive) in test [8].
Take `COc1ccc2c(c1)C(=NO)c1cc(OC)ccc1-2`: the viability in test [1] is 120%; in test [3], 120% (inactive); in test [4], 58.5% (inactive); in test [5] it was 83.8% (inactive); in test [6] (setting [9]), 90%; in test [6] (setting [10]), 83.8%. In addition, the Her2 level in test [2] is 61.5% (inactive). Moreover, the differential viability (reversal) in test [6] (H69AR cells + 2 uM doxorubicin) is -6.16% (inactive). The inhibition in test [7] was -8.24% (inactive); in test [8] it was 2% (inactive).
For the molecule `O=C(O)C1CCCCC1C(=O)NCCc1ccccc1` (stereo not given), the viability in test [1] was 87.5%; in test [3], 87.5% (inactive); in test [4], 103% (inactive); in test [5], 99.2% (inactive); in test [6] (setting [9]), 92%; in test [6] (setting [10]), 99.2%. Besides, the Her2 level in test [2] was 104% (inactive). Besides, the differential viability (reversal) in test [6] (H69AR cells + 2 uM doxorubicin) is 7.15% (inactive). The values for the inhibition in test [7] and in test [8] were 0.55% (inactive) and 10.3% (inactive), respectively.
Consider `COc1ccc(-c2ccc(Nc3ccc(S(=O)(=O)N4CCCC4)cc3)nn2)cc1OC`, for which the viability was 77.5% in test [1]; 77.5% (inactive) in test [3]; 61.6% (inactive) in test [4]; 53.6% (inactive) in test [5]; 56.5% in test [6] (setting [9]); 53.6% in test [6] (setting [10]). Also, the Her2 level in test [2] is 70.5% (inactive). Further, the differential viability (reversal) in test [6] (H69AR cells + 2 uM doxorubicin) is -2.87% (inactive). Further, the inhibition in test [7] is -6.8% (inactive); in test [8] it was -1.97% (inactive).

The term viability denotes a read-out of living cells in per cent, often relative to untreated cells. The term inhibition denotes the drop in the measured response relative to a control, in per cent.
